Rows were chosen to be rich in hits. Some 3.8% of all compounds tested hit in one or more screens of this group.
OX1R antag-1 = antagonists of human orexin 1 receptor (OX1R). 1.8% of 330,000 active. OX1R-expressing cells, FRET antagonist read-out. inhibition, % at 6.6 µM. O43613; in the data active = inhibition mostly above about 38%, no sharp cut-off; inactive = mostly below about 40%;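 also: 0% = agonist challenge alone and 100% = reference antagonist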
GPR7 antagonist = blocks human GPR7 receptor signaling; inhibition, % at 4.4 µM; P48145; 1.1% of 290,000 active; GPR7-expressing cells, fluorescence antagonist assay; in the data active = inhibition above about 16%, passing the limit was not always enough;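 also: cells stimulated with the agonist NPW; 0% = agonist with vehicle and 100% = vehicle without agonist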
Target sequence (P48145 whole entry, looked up): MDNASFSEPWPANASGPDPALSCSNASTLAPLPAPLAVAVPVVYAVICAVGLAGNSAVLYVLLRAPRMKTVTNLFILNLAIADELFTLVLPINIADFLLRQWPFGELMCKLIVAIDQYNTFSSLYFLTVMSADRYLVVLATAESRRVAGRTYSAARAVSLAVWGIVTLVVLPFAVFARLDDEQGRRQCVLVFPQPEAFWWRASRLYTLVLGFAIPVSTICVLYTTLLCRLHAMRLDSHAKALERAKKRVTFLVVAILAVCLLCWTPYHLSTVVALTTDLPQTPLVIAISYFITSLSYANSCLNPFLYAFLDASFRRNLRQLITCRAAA
CHO parental Ca = counter-screen for OX1R antagonists: effect in parental CHO cells; parental CHO-K1, ATP-induced calcium, Fluo-8 fluorescence; AID 463079; 0.63% of 330,000 active; inhibition, % at 5.6 µM;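 active = inhibition above that plate's mean sample inhibition plus 3 SD, cut at about 26% in these data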;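 also: 0% = ATP-challenged DMSO wells and 100% = DMSO wells without ATP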
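Measured by: calcium-sensitive Fluo-8 fluorescence / Test system: CHO parental line / Controls: ATP-challenged DMSO wells low, unchallenged DMSO wells high / Measure: % inhibition / Compound: single nominal dose of 5.6 µM per compound / Replicates: single well per compound, no replicates / Reagent: ATP as calcium-mobilizing challenge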
OX1R antag-2 = antagonists of human orexin 1 receptor | inhibition, % at 5 µM | 0.43% of 330,000 active | AID 434989 | CHO/OX1R cells, Fluo-8 calcium fluorescence, orexin A | O43613;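 active = inhibition above its plate's threshold, mean inhibition of all tested compounds on the plate plus 3 SD, cut at about 37% in these data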;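 also: 0% = orexin A challenge wells and 100% = SB-334867-A antagonist wells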
MPTP inh = inhibitors of mitochondrial permeability transition pore. AID 602449. isolated mouse mitochondria, Ca2+ swelling absorbance, 30 min. inhibition, % at 10 µM. 1.4% of 360,000 active;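 active = inhibition of 50% or more, scaled per plate between neutral and stimulator controls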;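 also: 0% = DMSO wells given calcium and 100% = 1 mM EGTA wells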
MPTP counter = membrane potential counter-screen of mitochondrial pore inhibitors | shares compounds with MPTP inh | isolated mitochondria, Rhodamine 123 fluorescence | inhibition, % at 10 µM | 78% of 5,000 active; in the data active = inhibition above about 22%;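 also: 0% = DMSO vehicle and 100% = positive control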
MPTP abs DR = MPTP inhibition, dose response swelling confirmation; shares compounds with MPTP inh; isolated mitochondria swelling, absorbance; IC50, µM; 58% of 780 active; AID 651561; in the data active = IC50 below about 20 µM
MPTP counter DR = MPTP inhibitor counter-screen activity, dose response; shares compounds with MPTP inh; isolated mitochondria counterscreen, fluorescence read-out; IC50, µM; 49% of 780 active; AID 651564; in the data active = IC50 below about 80 µM
Numbers without * were called inactive; i = inactive; . = not tested or not shown.

SMILES	OX1R antag-1	GPR7 antagonist	CHO parental Ca	OX1R antag-2	MPTP inh	MPTP counter	others
OC(c1ccccc1)c1nc(-c2ccc(F)c(Cl)c2)cs1 (configuration not stated)	.	.	.	.	3.1	.
Cn1cc(CNCc2cn(C)nc2-c2ccc(C3CCCCC3)cc2)cn1	4.9	2.2	-16.4	-9.4	91.7*	-5.8	MPTP abs DR=8.8*;MPTP counter DR=71.2*
COc1cc(-c2noc(C)c2-c2ccc3[nH]ccc3c2)cc(OC)c1OC	33.4	15.7	-7.3	-0.2	1.9	.
CC(=O)NC(NC(=S)Nc1ccc(S(N)(=O)=O)cc1)C(Cl)(Cl)Cl (configuration not stated)	21.6	-12.6	10.7	-16.3	2.2	.
CCOc1ccccc1CN1CCCC(C(=O)Nc2cccc(-n3cccn3)c2)C1 (configuration not stated)	15.7	8.4	-5.7	-15.1	58.2*	8.6	MPTP abs DR=6.84*;MPTP counter DR=18.5*
Cc1cccc(NC(=O)c2ccc(COc3cccc4ccccc34)o2)n1	14.9	-7.0	-24.1	-40.7	5.5	.
CC(C)C(C)(C#N)NC(=O)CSc1nc(C2CCCCC2)n(-c2ccccc2)n1 (configuration not stated)	7.9	-6.2	-16.9	-26.1	0.6	.
FC(F)(F)c1cccc(NC(=S)NCc2ccccc2)c1	50.4	-5.4	7.8	18.6	105.8*	114.5*
N=c1c2c(-c3ccccc3)c(-c3ccccc3)n(Cc3ccccc3)c2ncn1CCCn1ccnc1	12.9	-3.5	-31.4	-11.4	55.5*	0.8
CN(C)S(=O)(=O)c1ccc(Nc2nc(C3CC3)nc3c2nnn3Cc2ccccc2Cl)cc1	0.1	-2.9	-0.2	-8.3	62.2*	28.9*
Cc1cc(O)c(C(C)C)cc1N=Nc1ccccc1C(=O)O	64.6	-9.0	-9.9	18.1	76.2*	51.8*
O=C(Nc1ccc2c(c1)OCO2)Nc1ccc(Cl)cc1Cl	9.9	3.7	-21.4	-12.9	83.4*	94.3*
COc1ccc(C(=O)N2CCN(c3ccc([N+](=O)[O-])c(NCCc4ccc(OC)c(OC)c4)c3)CC2)cc1	19.0	-1.0	-6.0	-8.7	85.0*	15.5	MPTP abs DR=6.01*;MPTP counter DR=<2.5*
O=C(Nc1nc(-c2ccc3ccccc3c2)cs1)C1CCN(S(=O)(=O)c2cccs2)CC1	15.2	7.7	-10.7	-15.0	20.7	.
COc1ccc(CC(N)c2csc(NC(=O)c3cc(C(C)(C)C)oc3C)n2)cc1 (configuration not stated)	.	.	.	.	-0.3	.
CSc1ccccc1NC(=O)Nc1cccc(Cl)c1	22.8	2.9	-19.9	-13.4	61.7*	85.2*
CC(C)c1ccc(C(=O)OCC(=O)NC2CCCC2)cc1	-8.3	-4.3	-7.2	-16.5	-0.9	.
Cc1cc(NC(=O)Nc2ccc(Cl)c(Cl)c2)no1	28.8	.	82.5*	41.4	82.3*	93.9*
CN1CCN(C2=Cc3ccc(Cl)cc3Sc3ccc(F)cc32)CC1	10.9	4.0	3.9	0.9	94.7*	-9.4
Clc1ccc(Nc2ncnc3ccc(Br)cc23)cc1	19.6	-6.9	-29.2	-6.4	86.6*	87.4*
CC1(C)Cc2c(sc3nc(C4CC4)n(N)c(=O)c23)CO1	5.5	-3.5	-9.2	2.2	4.2	.
CCOC(=O)c1cc([N+](=O)[O-])sc1NC(=O)c1ccc(S(=O)(=O)N2CC3(C)CC2CC(C)(C)C3)cc1 (configuration not stated)	8.4	1.9	-8.4	-1.6	91.4*	4.4	MPTP abs DR=2.38*;MPTP counter DR=<2.5*
COC(=O)c1ccccc1COc1cccn2c(N(C)CC3CC3)c(C)nc12	.	.	.	.	66.8*	96.6*
OCCCNc1ncnc2c1ncn2[C@H]1CN(Cc2cccs2)C[C@@H](CO)O1	.	.	.	.	0.2	.
COc1ccccc1CNC(=O)Cn1cccc1C(=O)c1ccccc1C	25.1	0.9	-13.7	2.2	2.5	.
SMILES	OX1R antag-1	GPR7 antagonist	CHO parental Ca	OX1R antag-2	MPTP inh	MPTP counter	others
Cc1cccc2sc(N(CCN(C)C)C(=O)C3CCN(S(=O)(=O)c4cccs4)CC3)nc12	0.4	.	-10.0	-15.1	72.1*	-18.5	MPTP abs DR=i;MPTP counter DR=>80
COc1cc(OC)c(NC(=O)c2cc3ccccc3cc2O)cc1Cl	.	.	.	.	90.5*	32.9*
CN(C)C(=O)c1cc2c(c(-c3cccc(C4=CCCCC4)c3)n1)[C@@H](CCO)N(S(=O)C(C)(C)C)C2 (some centres not stated)	.	.	.	.	0.4	.
COc1ccc(C)c2sc(NNC(=O)COc3ccccc3)nc12	23.6	-3.4	-10.5	-0.9	.	.
Cc1ccc(CN2CCSc3ccc(C(=O)N4CCN(c5ncccn5)CC4)cc32)cc1	7.6	-4.2	-16.3	-29.0	66.2*	94.6*
O=C(COC(=O)c1ccccc1NCc1ccco1)Nc1ccc2c(c1)OCO2	33.9	-6.6	-5.9	-7.0	-0.1	.
O=C(NC(=S)Nc1cccc(C(F)(F)F)c1)c1ccc2nonc2c1	15.7	-1.2	-3.2	-2.8	72.9*	80.5*
Cc1ccc[n+](CC(=O)Nc2cc(C(F)(F)F)ccc2Cl)c1	20.6	-2.1	7.3	4.8	0.3	.
Cc1ccc(NC(=O)c2ccc(Nc3c([N+](=O)[O-])cc([N+](=O)[O-])cc3[N+](=O)[O-])cc2)cc1	56.7	-11.7	-13.5	-3.5	96.3*	74.1*
N#CC1=C(SCC(=O)NC23CC4CC(CC(C4)C2)C3)NC(=O)C(C#N)C12CCCCC2 (configuration not stated)	11.1	-5.8	9.1	-2.2	79.7*	87.3*
O=C(c1cc(S(=O)(=O)N2CCC3(CC2)OCCO3)ccc1F)N1CCCCC1	-8.6	6.4	-7.3	-14.8	1.3	.
CSCCC(NC(N)=O)C(=O)Nc1ccc(F)c(Cl)c1 (configuration not stated)	-1.3	-18.2	-3.5	-6.9	64.3*	80.2*
Clc1cccc(Nc2ncnc3ccc(Br)cc23)c1	52.9	-9.8	-21.6	-37.8	90.7*	73.5*
Cc1ccc(C(OCC(O)CNC(CO)C(O)c2ccc([N+](=O)[O-])cc2)c2ccccc2)cc1 (configuration not stated)	19.5	33.0	-2.0	-5.7	85.4*	-10.4	MPTP abs DR=17*;MPTP counter DR=62.1*
O=C(O)c1ccc2c(c1)S(=O)(=O)c1ccccc1C2=O	.	1.1	.	.	-0.6	.
Cc1cccc(NC(=O)COC(=O)c2ccccc2SCC(=O)N2CCCC2)c1	5.3	-7.9	-27.6	-27.5	-0.4	.
Cc1cc(Cl)ccc1OCC(=O)Nc1ccncc1	16.0	4.7	49.5*	7.7	80.5*	79.3*
O=C(Nc1cccc(C(F)(F)F)c1)c1cc(-c2ccc(F)cc2)on1	10.5	-17.7	57.7*	-18.8	66.8*	15.7	MPTP abs DR=>100;MPTP counter DR=>80
N#Cc1cc2c(=O)n3ccccc3nc2n(Cc2cccnc2)c1=N	.	-3.5	.	.	.	.
N#C/C(=C(/O)COc1ccc(Cl)cc1)c1nc2ccccc2s1	75.6	-11.5	-5.1	0.8	107.1*	90.3*
COc1ccc(NC(=S)Nc2cccc([N+](=O)[O-])c2)cc1	7.9	2.7	-1.7	-2.4	84.7*	86.7*
COc1ccccc1C(=O)Nc1cc(Cl)ccc1O	36.2	5.8	9.5	-7.1	66.9*	36.1*
Cc1cc(C)n(-c2nc(-c3ccc(Cl)c(Cl)c3)cs2)n1	13.2	-4.3	-12.5	-10.1	59.9*	1.0	MPTP abs DR=>100;MPTP counter DR=>80
CC1CCCN(S(=O)(=O)c2ccc(NC(=O)CN3CCN(C)CC3)cc2)C1 (configuration not stated)	-1.6	-7.1	-4.1	-11.8	2.6	.
CC1(C)CC2CC(C)(CN2S(=O)(=O)c2ccc(C(=O)Nc3ccc(S(=O)(=O)N4CCOCC4)cc3)cc2)C1 (configuration not stated)	3.8	1.3	-12.5	-5.7	43.5	.
OCCC1CN(Cc2ccc3nsnc3c2)CCN1CCc1ccccc1 (configuration not stated)	24.9	-14.9	-16.5	-33.1	0.3	.
COc1ccc(Nc2nc(-c3cccc([N+](=O)[O-])c3)nc3ccccc23)cc1	44.1	2.1	-11.8	-9.9	53.2*	25.2*
